Laboratory results from ChEMBL document CHEMBL1138733, “Chimeric cyclodepsipeptides as mimetics for the anthelmintic PF1022A” (2004).

Assays:
Haemonchus contortus [1] = assay: anthelmintic activity as the eggs per gram of faeces in sheep infected with 5000 Haemonchus contortus L3 larvae at 0.01 mg/kg
Bos taurus [2] = assay: anthelmintic activity as the percent reduction in faecal egg count in sheep infected with 5000 Haemonchus contortus L3 larvae at 0.1 mg/kg; assay type: functional, Ovis aries, Feces
In short: (§1)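 Merino or Schwarzkopf sheep (25–35 kg) infected with 5000 H. contortus L3, dosed after the pre-patency period, orally in gelatine capsules or intravenously. Faecal egg counts by Wetzel-modified McMaster method, per gram of fresh faeces, at regular intervals before and after treatment. Activity as eggs per gram and percent reduction versus pretreatment. Untreated controls sampled at matching times.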

Haemonchus contortus [3] = assay: anthelmintic activity as the percent reduction in faecal egg count in sheep infected with 5000 Haemonchus contortus L3 larvae at 0.01 mg/kg
Bos taurus [4] = assay: anthelmintic activity as the eggs per gram of faeces in sheep infected with 5000 Haemonchus contortus L3 larvae at 0.1 mg/kg; assay type: functional, Ovis aries, Feces
In short: as §1

Structure (SMILES)	Activity (Haemonchus contortus [1]) [eggs/g]	Reduction (Bos taurus [2]) [%]	Reduction (Haemonchus contortus [3]) [%]	Activity (Bos taurus [4]) [eggs/g]
CC(C)C[C@H]1C(=O)O[C@H](Cc2ccccc2)C(=O)N(C)[C@@H](CC(C)C)C(=O)O[C@H](C)C(=O)N(C)[C@@H](CC(C)C)C(=O)O[C@H](Cc2ccccc2)C(=O)N(C)[C@@H](CC(C)C)C(=O)O[C@H](C)C(=O)N1C	573	100	43	0
CC(C)C[C@H]1C(=O)N[C@H]2CCC3SC[C@@H](C(=O)O[C@H](C)C(=O)N(C)[C@@H](CC(C)C)C(=O)O[C@H](Cc4ccccc4)C(=O)N(C)[C@@H](CC(C)C)C(=O)O[C@H](C)C(=O)N1C)N3C2=O (stereo partly drawn)	83	–	95	–
CC(C)C[C@H]1C(=O)O[C@H](Cc2ccccc2)C(=O)N(C)[C@@H](CC(C)C)C(=O)O[C@H](C)C(=O)N(C)[C@@H](CC(C)C)C(=O)N2CCC[C@@H]2C(=O)N2CCC[C@H]2C(=O)O[C@H](C)C(=O)N1C	50	–	98	–
